Measurements: publication PMC3334839 (The Journal of Neuroscience, 2012)
Substitutions are numbered along the chain they refer to.

Assays:
[1] = system: native GlyRs in cultured spinal neurons; assay: Whole-cell patch-clamp of Gly-activated current; format: cell-based, rat; settings: for average percent potentiation of IGly: concentration-response (Fig. 1E), EC2 Gly
Outline: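 Spinal cords from postnatal day 0 rats, papain-dissociated (20 U/ml, 37°C, 40 min). Plated at 300,000 cells/ml on poly-d-lysine in MEM/10% FBS, cultured ≥10 d, washed 30 min in external solution. Whole-cell, −60 mV, 20–22°C.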

[2] = biological target: T1, S296A mutant human 5-HT3A receptor (Homo sapiens, UniProt P46098, S319A); format: cell-based; settings: 0.1 μM AEA, vs wild-type
T1 sequence (P46098 24-478 S319A): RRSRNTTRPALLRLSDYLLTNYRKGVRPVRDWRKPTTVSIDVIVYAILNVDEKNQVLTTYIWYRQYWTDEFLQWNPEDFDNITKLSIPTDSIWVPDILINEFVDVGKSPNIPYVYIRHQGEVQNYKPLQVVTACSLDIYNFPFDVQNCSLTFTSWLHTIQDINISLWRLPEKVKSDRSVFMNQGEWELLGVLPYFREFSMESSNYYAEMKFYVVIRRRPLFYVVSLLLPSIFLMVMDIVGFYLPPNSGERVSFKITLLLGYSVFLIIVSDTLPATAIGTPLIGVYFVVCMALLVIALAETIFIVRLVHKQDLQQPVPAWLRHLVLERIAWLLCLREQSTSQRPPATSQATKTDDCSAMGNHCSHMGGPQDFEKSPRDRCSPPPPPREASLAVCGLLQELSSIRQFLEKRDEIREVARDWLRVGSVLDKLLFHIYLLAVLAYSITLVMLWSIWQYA
Outline: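 Human 5-HT3A receptors (wild-type or point mutant made by site-directed mutagenesis) transfected into HEK-293 cells. Cells recorded 2 d later, trypsin/EDTA-treated 2 h before, lifted, superfused with HEPES-buffered saline (pH 7.4). Whole-cell, CsCl pipette, −60 mV, 20–22°C. 5-HT 30 μM pulses before, during and after continuous 5 min test compound (0.1 μM) incubation; 5–7 cells, mean ± SE.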

[3] = biological target: T2, S296A mutant human α1 GlyR (Homo sapiens, UniProt P23415, S324A); assay: cell-based; format: cell-based; settings: S296A α1
T2 sequence (P23415 29-457 S324A): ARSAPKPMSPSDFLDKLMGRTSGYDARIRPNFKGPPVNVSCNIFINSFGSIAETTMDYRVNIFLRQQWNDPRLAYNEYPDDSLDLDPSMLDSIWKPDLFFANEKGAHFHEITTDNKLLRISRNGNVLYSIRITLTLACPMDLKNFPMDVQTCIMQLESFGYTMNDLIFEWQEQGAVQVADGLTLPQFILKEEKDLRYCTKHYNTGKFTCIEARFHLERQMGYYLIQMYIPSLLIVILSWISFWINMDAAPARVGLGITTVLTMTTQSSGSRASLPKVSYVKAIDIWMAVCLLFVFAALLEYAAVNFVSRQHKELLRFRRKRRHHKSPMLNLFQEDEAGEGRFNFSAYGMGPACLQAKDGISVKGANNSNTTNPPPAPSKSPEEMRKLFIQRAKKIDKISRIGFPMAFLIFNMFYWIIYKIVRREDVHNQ

S307A mutant rat α3 GlyR = biological target: T3, S307A mutant rat α3 GlyR (Rattus norvegicus, UniProt P24524, S329A); assay: Whole-cell patch-clamp of IGly in HEK-293 cells expressing S307A mutant α3 GlyRs; format: cell-based; settings: 10 μM AEA, 5 min sustained, EC2 Gly (100 μM)
T3 sequence (P24524 34-464 S329A): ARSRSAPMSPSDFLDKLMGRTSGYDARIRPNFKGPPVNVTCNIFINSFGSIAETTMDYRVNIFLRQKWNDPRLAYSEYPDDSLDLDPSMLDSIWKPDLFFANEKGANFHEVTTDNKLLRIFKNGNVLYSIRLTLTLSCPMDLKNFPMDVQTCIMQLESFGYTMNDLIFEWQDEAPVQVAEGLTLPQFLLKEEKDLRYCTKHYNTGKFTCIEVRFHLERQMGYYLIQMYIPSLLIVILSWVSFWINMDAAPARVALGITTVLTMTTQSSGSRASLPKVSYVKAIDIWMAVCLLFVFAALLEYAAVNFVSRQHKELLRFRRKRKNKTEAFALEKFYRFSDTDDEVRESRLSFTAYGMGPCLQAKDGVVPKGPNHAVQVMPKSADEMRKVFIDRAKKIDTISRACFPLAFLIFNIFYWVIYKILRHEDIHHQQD

α1β1 GlyRs = α1β1 GlyRs (Homo sapiens, UniProt P23415); format: cell-based
[4] = biological target: T4, G254A mutant human α1 GlyR (Homo sapiens, UniProt P23415, G282A); assay: Whole-cell patch-clamp of IGly in HEK-293 cells expressing G254A mutant α1 GlyRs; format: cell-based; settings: AEA 5 min sustained incubation
T4 sequence (P23415 29-457 G282A): T2 sequence (P23415 29-457 S324A) with G254A, A296S

α1β1 GlyRs, sequence (P23415 29-457): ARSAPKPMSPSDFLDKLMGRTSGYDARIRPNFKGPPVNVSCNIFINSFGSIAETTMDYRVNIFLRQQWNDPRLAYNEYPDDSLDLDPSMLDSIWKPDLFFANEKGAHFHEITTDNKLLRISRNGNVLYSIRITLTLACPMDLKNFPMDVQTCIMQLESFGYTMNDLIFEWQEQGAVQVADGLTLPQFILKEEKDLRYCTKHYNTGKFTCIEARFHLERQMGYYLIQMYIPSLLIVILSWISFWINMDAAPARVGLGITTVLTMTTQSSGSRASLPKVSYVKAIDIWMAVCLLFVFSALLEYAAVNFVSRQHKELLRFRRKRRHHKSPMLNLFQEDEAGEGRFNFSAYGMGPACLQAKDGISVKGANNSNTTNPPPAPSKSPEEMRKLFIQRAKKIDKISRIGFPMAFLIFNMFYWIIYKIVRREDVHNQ
α1β1 GlyRs, sequence (P48167 23-497 partner): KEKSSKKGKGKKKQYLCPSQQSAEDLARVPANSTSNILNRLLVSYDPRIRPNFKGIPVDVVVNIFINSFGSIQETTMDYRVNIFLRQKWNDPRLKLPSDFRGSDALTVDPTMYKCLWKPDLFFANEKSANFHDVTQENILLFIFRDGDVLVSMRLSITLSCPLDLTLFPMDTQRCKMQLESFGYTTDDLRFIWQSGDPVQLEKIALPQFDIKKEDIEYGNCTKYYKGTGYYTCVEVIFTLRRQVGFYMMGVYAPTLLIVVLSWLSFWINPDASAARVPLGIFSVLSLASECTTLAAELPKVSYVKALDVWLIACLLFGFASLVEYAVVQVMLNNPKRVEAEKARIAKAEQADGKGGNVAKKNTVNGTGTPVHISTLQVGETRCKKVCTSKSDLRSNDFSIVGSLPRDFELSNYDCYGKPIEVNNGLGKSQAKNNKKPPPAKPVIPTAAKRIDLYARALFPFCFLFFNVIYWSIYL

CCCCC/C=C\C/C=C\C/C=C\C/C=C\CCCC(=O)NCCO [AEA, anandamide]
time to maximal potentiation of IGly ([1]; 1 μM AEA sustained application): 5 min
average percentage potentiation of IGly ([1]; 1 μM AEA, 5 min sustained application, EC2 Gly (Fig. 1C)): 86 ± 24%
percentage potentiation of IGly, initial value ([1]; 1 μM AEA, after 1 min of AEA exposure, neurons): 6 ± 6%
average percent potentiation of IGly ([1]; 1 μM AEA): 79 ± 19%
average percent potentiation of IGly ([1]; 3 μM AEA): 236 ± 52%
average percent potentiation of IGly ([1]; 10 μM AEA): 636 ± 87%
average percent potentiation of IGly ([1]; 30 μM AEA): 800 ± 71%
effect of S296A mutation on AEA-induced inhibition of 5-HT-activated current [2]: did not significantly alter
AEA-induced potentiation of IGly, simultaneous application ([3]; 10 μM AEA simultaneously applied only with Gly): 99 ± 20%
AEA-induced potentiation of IGly ([3]; 10 μM AEA, 5 min sustained, EC2 Gly (10 μM)): 131 ± 41%
AEA-induced potentiation of IGly (S307A mutant rat α3 GlyR): 249 ± 48%
time to maximal potentiation of IGly (α1β1 GlyRs; 1 μM AEA sustained application, α1β1 heteromeric): 5 min
average percentage potentiation of IGly (α1β1 GlyRs; 1 μM AEA, 5 min sustained application, EC2 Gly, α1β1 (Fig. 1C)): 85 ± 12%
AEA-induced potentiation of IGly [4]: 597 ± 77%
